An excerpt weighted towards active compounds, which were near 3.3% of everything screened.
Arr AP2 block = human beta-arrestin and AP2 interaction inhibition; FITC-arrestin peptide / GST-AP2 beads, flow cytometry; AP2 beta2 appendage carries R879A mutation; inhibition, % at 10 µM; hit rate 0.31% among 340,000; AID 504490;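 active means inhibition above a set limit, near 3 SD of compounds lacking own fluorescence, cut at about 54% in these data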
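Test system: GST-tagged AP2 beta2-adaptin appendage (R879A) on 4 µm glutathione beads; also added: fluorescein-tagged arrestin peptide at 50 nM final; timing: 12 min plus 1 h, RT; signal: flow cytometry, FL1 (488/535 nm); read-out: percent drop in bead-associated FITC signal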
HGIII-sPLA2 inh = Inhibits HGIII-sPLA2 liposome hydrolysis, primary screen. Q9NZ20. QFRET BODIPY PC-A2 liposome hydrolysis, fluorescence. inhibition, % at 12.2 µM. hit rate 0.56% among 370,000. AID 743126;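 active means inhibition above mean plus 3 SD of compounds lying within the high and low control bounds, cut at about 19% in these data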
m5-HT2A agonist = agonists of mouse serotonin 5-HT2A receptor (HTR2A) | CHO-K1 mHTR2A beta-arrestin complementation, luminescence; percent of 30 µM serotonin response | hit rate 0.66% among 360,000 | activation, % at 7.6 µM | AID 624169;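 active means activation above a run cutoff, the mean activation of all tested compounds plus 3 SD, cut at about 14% in these data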
Target sequence (P35363 whole entry, looked up): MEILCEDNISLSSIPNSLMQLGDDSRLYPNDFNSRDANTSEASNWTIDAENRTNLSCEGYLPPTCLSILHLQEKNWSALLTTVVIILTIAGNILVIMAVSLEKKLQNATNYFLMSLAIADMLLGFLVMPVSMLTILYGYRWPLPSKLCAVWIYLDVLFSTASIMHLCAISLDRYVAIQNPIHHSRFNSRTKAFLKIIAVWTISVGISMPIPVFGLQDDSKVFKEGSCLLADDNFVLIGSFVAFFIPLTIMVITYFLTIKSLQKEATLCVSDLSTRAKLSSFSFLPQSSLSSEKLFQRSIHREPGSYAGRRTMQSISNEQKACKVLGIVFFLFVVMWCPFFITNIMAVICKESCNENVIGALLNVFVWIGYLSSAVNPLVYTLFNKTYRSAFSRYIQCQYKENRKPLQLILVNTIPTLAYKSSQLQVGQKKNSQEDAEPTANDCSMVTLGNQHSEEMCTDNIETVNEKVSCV
Lipid droplet = hepatic lipid droplet formation modulation; AML12 mouse hepatocytes, oleate lipid droplets, BODIPY imaging; inhibition, % at 6.5 µM; hit rate 0.4% among 240,000; AID 1656;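 active means lipid droplet intensity inhibited by at least 50%, with more than 500 cells counted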
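Assay system: AML12 hepatocytes (mouse); Probe or stimulus: oleic acid at 100 µM to induce lipid droplet formation; Dosing: compound at 6.5 µM only; Schedule: compound with oleate, overnight; Detection: fluorescence imaging, 20x objective, two fields per well; Measure: % inhibition of lipid droplet signal.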
CendR NRP1 mod = modulators of CendR peptide binding to human neuropilin-1; O14786; FAM-RPARPAR peptide binding to NRP-1, fluorescence polarization; inhibition, % at 25 µM; hit rate 0.85% among 360,000; AID 602438;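 active means inhibition or corrected inhibition above about 18%, plus a signal ratio from 0.5 to 1.5, limit read from the data, passing the limit was not always enough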
M18AAP inhibitor = PfM18AAP enzyme inhibition; hit rate 1.2% among 290,000; inhibition, % at 7.35 µM; recombinant PfM18AAP, H-Glu-NHMec fluorogenic cleavage;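 active means inhibition above the campaign mean inhibition over all tested compounds plus 3 SD, cut at about 28% in these data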
Hep lipid conf = confirmation of inhibitors of hepatic lipid droplet formation | shares compounds with Lipid droplet | AML12 mouse hepatocytes, BODIPY lipid droplet imaging; droplets induced with 100 µM oleic acid | inhibition, % at 5.2 µM | hit rate 65% among 870 | AID 463183;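 active means inhibition of lipid droplet metric at least 50%, with more than 300 cells in each of four replicates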
AML12 tox img = AML12 hepatocyte cytotoxicity (counter-screen); z-score at 5 µM; AML12 mouse hepatocytes, DAPI nuclear morphology cytotoxicity imaging; active compounds read high; cells fed 100 µM oleate overnight; hit rate 3% among 870; AID 463200; shares compounds with Lipid droplet; in the data active means z-score above about 6.3;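 further: compound exposure lasted overnight at 37 °C before fixation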
AML12 tox conf = AML12 hepatocyte cytotoxicity, confirmed; shares compounds with Lipid droplet; AML12 mouse hepatocyte viability, ATP luminescence; cells loaded with 100 µM oleic acid; cytotoxicity, % at 50 µM; 530 tested, under 10 active; AID 463219;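 active means cytotoxicity above 50% in each of four replicates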;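 further: compound exposure lasted overnight at 37 °C before the ATP read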
Each line names hits and unclear results; the compound was inactive in the other large screens (follow-up assays come after a bar, where shown).

COc1ccc(-n2c(=O)c3ccccc3n(CC(=O)Nc3cc(C)on3)c2=O)cc1OC	Lipid droplet 52 | Hep lipid conf inactive | AML12 tox img inactive
CCOC(=O)CCCNC(=O)OC1CC2CC1[C@H]1CCCCN1[C@H]2C (stereo not given in full)	none (no result: Arr AP2 block, m5-HT2A agonist, Lipid droplet, CendR NRP1 mod, M18AAP inhibitor)
CN(C)Cc1ccc(O)c(CCc2ccccc2)n1	Lipid droplet 52 | Hep lipid conf inactive | AML12 tox img inactive
CCOC(=O)C(=NC1CCCCC1)NNc1cccc(C(F)(F)F)c1	none
CC1=C(C(=O)N2CCOCC2)CC(CC(=O)NCCc2ccccn2)C(=O)N1Cc1ccc(F)cc1 (stereo not given)	none (no result: Arr AP2 block, Lipid droplet, M18AAP inhibitor)
COc1cc(NC(=O)c2oc3ccccc3c2C)ccc1NC(=O)c1ccco1	Lipid droplet 102 | Hep lipid conf 111 | AML12 tox img inactive | AML12 tox conf inactive
Cc1cc(C)n(-c2nc(N(c3ccccc3)c3ccccc3)nc(-n3nc(C)cc3C)n2)n1	Lipid droplet 57 (no result: HGIII-sPLA2 inh) | Hep lipid conf 69 | AML12 tox img inactive | AML12 tox conf 93
COc1cc2ncnc(NCc3cccs3)c2cc1OC	Lipid droplet 52 | Hep lipid conf 62 | AML12 tox img 15
CC(C)(C)c1cc(NC(=O)Nc2ccc(Cl)cc2Cl)no1	Lipid droplet 50 | Hep lipid conf inactive | AML12 tox img inactive
CN1C(=O)C2(c3ccccc31)c1c(oc3ccccc3c1=O)C(=O)N2CCO (stereo not given)	none
CCc1nc2ccc(C(=O)NCCN3CCNC3=O)cn2c1N(C)Cc1ccc(OC)cc1	none (no result: Arr AP2 block, Lipid droplet, M18AAP inhibitor)
Cc1cccn2c(=O)c3cc(C(=O)NCc4ccco4)c(=N)n(C4CCCCC4)c3nc12	none (no result: HGIII-sPLA2 inh)
COc1ccc(OC)c(NC(=O)Cc2coc3ccc4ccccc4c23)c1	Lipid droplet 51 | Hep lipid conf 85 | AML12 tox img inactive | AML12 tox conf inactive
CC1(OC(=O)CCc2ccccc2)C(=O)C=C2C=C(c3ccc(C#N)cc3)N(CCc3c[nH]c4ccccc34)C=C2C1=O (stereo not given)	Lipid droplet 60 (no result: M18AAP inhibitor) | Hep lipid conf inactive | AML12 tox img inactive
Cc1cccc(C)c1NC(=O)COC(=O)c1cc[n+]([O-])cc1	none (no result: Lipid droplet, M18AAP inhibitor)
CCOC(=O)Cc1csc(NC(=O)c2cccc(OC)c2)n1	none
CN1C(=O)NC(c2ccc(O)cc2)C2=C1CN(c1ccccc1)C2=O (stereo not given)	none
CCC(C)N(C(=O)CNc1nnnn1-c1ccccc1)C(C)CC (stereo not given)	none (no result: Arr AP2 block, m5-HT2A agonist, Lipid droplet, CendR NRP1 mod, M18AAP inhibitor)
CCOc1ccc(CN(C)C(=O)CNC(=O)Cc2cccc3ccccc23)cc1	Lipid droplet 77 | Hep lipid conf 101 | AML12 tox img inactive | AML12 tox conf inactive
COc1ccc(CC(=O)Nc2oc(-c3ccccc3)c(-c3ccccc3)c2C#N)cc1OC	Lipid droplet 97 | Hep lipid conf 110 | AML12 tox img inactive | AML12 tox conf inactive
O=c1c(C/C=C/c2ccccc2)c(O)ccn1CCc1c[nH]c2ccccc12	Lipid droplet 60 | Hep lipid conf 105 | AML12 tox img inactive | AML12 tox conf inactive
CCOc1cc(CNc2ccc3c(c2)CCC3)ccc1O	none
CCCCn1c(N)c(N(CCOC)C(=O)C2CCN(S(=O)(=O)c3ccc(F)cc3)CC2)c(=O)[nH]c1=O	none (no result: Lipid droplet, M18AAP inhibitor)
CCC(=O)N1c2ccc(S(=O)(=O)N3CCCCC3)cc2CC1C (stereo not given)	none
Cc1cccc(NC(=O)Cc2coc3ccc4ccccc4c23)n1	Lipid droplet 57 | Hep lipid conf 88 | AML12 tox img inactive | AML12 tox conf inactive
O=C1Nc2ccc([N+](=O)[O-])cc2C1(O)N1CCCCC1 (stereo not given)	none (no result: Lipid droplet)
COc1ccc(NC(=S)NC(=O)c2ccccc2Cl)cc1	Lipid droplet 57 | Hep lipid conf inactive | AML12 tox img inactive

Source: PubChem BioAssay
